Source: ChEMBL document CHEMBL1158007, “Steroidal glycosides from the bulbs of Allium jesdianum” (J Nat Prod, 1999)
Converted amounts (≈) assume the structure as drawn.

Assays:
SR = assay: Growth inhibition of human SR cells after 72 hrs by MTT assay; type: functional
[1] = Growth inhibition of human HCT 116 cells after 72 hrs by MTT assay; type: functional; conditions: HCT-116, 72 h
OVCAR-5 = assay: Growth inhibition of human OVCAR5 cells after 72 hrs by MTT assay; type: functional; conditions: OVCAR-5, 72 h
MCF7 = assay: Growth inhibition of human MCF7 cells after 72 hrs by MTT assay; type: functional; conditions: MCF7, 72 h
DU-145 = assay: Growth inhibition of human DU-145 cells after 72 hrs by MTT assay; type: functional; conditions: DU-145, 72 h
SK-MEL-2 = assay: Growth inhibition of human SK-MEL-2 cells after 72 hrs by MTT assay; type: functional; conditions: SK-MEL-2, 72 h
MDA-MB-435 = assay: Growth inhibition of human MDA-MB-435 cells after 72 hrs by MTT assay; type: functional; conditions: MDA-MB-435, 72 h
SN12C = assay: Growth inhibition of human SN12C cells after 72 hrs by MTT assay; type: functional; conditions: read-out: LC50 (the source's name)
UACC-257 = assay: Growth inhibition of human UACC-257 cells after 72 hrs by MTT assay; type: functional; conditions: UACC-257, 72 h
RPMI-8226 = assay: Growth inhibition of human RPMI 8226 cells after 72 hrs by MTT assay; type: functional; conditions: RPMI-8226, 72 h
SW-620 = assay: Growth inhibition of human SW620 cells after 72 hrs by MTT assay; type: functional; conditions: SW-620, 72 h
[2] = Growth inhibition of human Hs 578T cells after 72 hrs by MTT assay; type: functional
HT-29 = assay: Growth inhibition of human HT-29 cells after 72 hrs by MTT assay; type: functional; conditions: HT-29, 72 h
TK-10 = assay: Growth inhibition of human TK-10 cells after 72 hrs by MTT assay; type: functional; conditions: TK-10, 72 h
CAKI-1 = assay: Growth inhibition of human Caki-1 cells after 72 hrs by MTT assay; type: functional; conditions: CAKI-1, 72 h
A498 = assay: Growth inhibition of human A498 cells after 72 hrs by MTT assay; type: functional; conditions: A498, 72 h
HL-60 = assay: Cytotoxicity against human HL-60 cells after 72 hrs by MTT assay; type: functional, cell-based; conditions: HL-60, 72 h
In short: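 HL-60 cells grown in RPMI 1640 with 10% FBS, L-glutamine, penicillin and streptomycin, seeded at 3 × 10^4 cells/mL, and preincubated 24 h at 37 °C in 5% CO2. Sample in EtOH-H2O (1:1) added to a final 0.01-10 µg/mL, with vehicle-only controls, for 72 h. MTT added for 4 h, then formazan dissolved in DMSO and read at 550 nm. IC50 taken from the dose-response curve.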

OVCAR-4 = assay: Growth inhibition of human OVCAR-4 cells after 72 hrs by MTT assay; type: functional; conditions: OVCAR-4, 72 h
ACHN = assay: Growth inhibition of human ACHN cells after 72 hrs by MTT assay; type: functional
NCI-H322M = assay: Growth inhibition of human NCI-H322M cells after 72 hrs by MTT assay; type: functional
[3] = read-out: LC50 (the source's name)

C[C@@H]1CC[C@@]2(OC1)O[C@H]1C[C@H]3[C@@H]4CC[C@H]5C[C@@H](O[C@@H]6O[C@H](CO)[C@H](O[C@@H]7O[C@H](CO)[C@@H](O)[C@H](O[C@@H]8OC[C@@H](O)[C@H](O)[C@H]8O)[C@H]7O[C@@H]7O[C@H](CO)[C@@H](O)[C@H](O)[C@H]7O)[C@H](O)[C@H]6O)[C@H](O)C[C@]5(C)[C@H]4CC[C@]3(C)[C@H]1[C@@H]2C
GI50 (SR): 63 µM | TGI (SR): < 100 µM | CC50 (SR; [3]): < 100 µM | GI50 [1]: 3.9 µM | TGI [1]: 18 µM | CC50 [1, 3]: 81 µM | GI50 (OVCAR-5): 5 µM | TGI (OVCAR-5): 20 µM | CC50 (OVCAR-5; [3]): 59 µM | GI50 (MCF7): 0.3 µM | TGI (MCF7): 0.62 µM | CC50 (MCF7; [3]): 1.9 µM | GI50 (DU-145): 2.4 µM | TGI (DU-145): 14 µM | CC50 (DU-145; [3]): 54 µM | GI50 (SK-MEL-2): 5.5 µM | TGI (SK-MEL-2): 19 µM | CC50 (SK-MEL-2; [3]): 48 µM | GI50 (MDA-MB-435): 11 µM | TGI (MDA-MB-435): 26 µM | CC50 (MDA-MB-435; [3]): 66 µM | CC50 (SN12C): < 100 µM | GI50 (UACC-257): 17 µM | TGI (UACC-257): 36 µM | CC50 (UACC-257; [3]): 71 µM | GI50 (RPMI-8226): 0.79 µM | TGI (RPMI-8226): 23 µM | CC50 (RPMI-8226; [3]): 81 µM | GI50 (SW-620): 1.7 µM | TGI (SW-620): 19 µM | CC50 (SW-620; [3]): 78 µM | GI50 [2]: 17 µM | TGI [2]: 32 µM | CC50 [2, 3]: 63 µM | GI50 (HT-29): 1.1 µM | TGI (HT-29): 3.1 µM | GI50 (TK-10): 4.4 µM | TGI (TK-10): < 100 µM | CC50 (TK-10; [3]): < 100 µM | GI50 (CAKI-1): 1.4 µM | TGI (CAKI-1): 18 µM | CC50 (CAKI-1; [3]): < 100 µM | GI50 (A498): 4.9 µM | TGI (A498): 35 µM | CC50 (A498; [3]): < 100 µM | IC50 (HL-60): 1.5 µg/mL (≈ 1.43 µM) | GI50 (OVCAR-4): 2 µM | TGI (OVCAR-4): 4.6 µM | CC50 (OVCAR-4; [3]): 13 µM | GI50 (ACHN): 2.8 µM | TGI (ACHN): 12 µM | CC50 (ACHN; [3]): 38 µM | GI50 (NCI-H322M): 12 µM | TGI (NCI-H322M): 26 µM | CC50 (NCI-H322M; [3]): 55 µM
